IC50 data for 13 molecules are collected here from ChEMBL document CHEMBL5390206, “Ormosianines A-P, Structurally Diverse Quinolizidine Alkaloids with AChE Inhibitory Effects from Ormosia yunnanensis” (J Nat Prod, 2023).

The test in a line: Inhibition of AchE in fly head nerve cells using acetylthiocholine iodide as substrate preincubated for 20 mins followed by substrate addition and measured every 30s for 1 hr by DTNB reagent based Ellman's spectrophotometric method. The following applies: Diptera, Nerve cell. The method in brief:
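Modified spectrophotometric AChE method, with chlorpyrifos and huperzine A run alongside as positive controls.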

Each structure is given as a SMILES string.

For `CC(=O)N1CCCC[C@H]1[C@@]12C[C@@H](C[C@H]3CCCN[C@@H]31)[C@H]1CCCCN1C2`, the IC50 worked out at 5.65 µM.
`CC(=O)O[C@H]1CCN2C[C@@H]3C[C@@H](CN4C(=O)[C@H](O)CC[C@H]34)[C@@H]2C1`: the IC50 came to 9.77 µM.
`C=CCCN1C[C@@H]2C[C@@H](CN3C(=O)CC[C@H](O)[C@]23O)C1=O` came in with an IC50 of 29.6 µM.
Then `C=CCCN1C[C@@H]2C[C@@H](Cn3c2cccc3=O)C1=O`, with 12.8 µM.
Then `C1CC[C@H]([C@]23C[C@@H](C[C@@H]4CCCN[C@H]42)[C@H]2CCCCN2C3)NC1`, with 5.56 µM; and `C=CCCN1C[C@@H]2C[C@@H](CN3C(=O)CCC=C23)C1=O`, with 20 µM.
With `O=C1C(CCCO)=C[C@H]2C[C@]1([C@@H]1CCCCN1)CN1CCCC[C@@H]21` the figure was 1.55 µM; with `CN1CCCC[C@H]1[C@@]12C[C@H](C[C@H]3CCCN[C@@H]31)[C@H]1CCCCN1C2`, 17 µM; with `C=CCCN1C[C@@H]2C[C@@H](CN3C(=O)CCC[C@]23OC)C1=O`, 15.7 µM.
Turning to `C1=C2CCCN3CN4CCCC[C@@H]4[C@]4(C[C@@H]1[C@H]1CCCCN1C4)[C@@H]23`, inhibition was half-maximal at 5.23 µM (IC50).
For `CC(=O)N1CCCC[C@@H]1[C@]12C[C@H](C[C@@H]3CCCN[C@H]31)[C@H]1CCCCN1C2`, the IC50 was found to be 8.48 µM.
`CCOP(=S)(OCC)Oc1nc(Cl)c(Cl)cc1Cl` [CHLORPYRIFOS] yielded an IC50 of 0.0233 µM.
Then `C/C=C1\[C@H]2C=C(C)C[C@]1(N)c1ccc(=O)[nH]c1C2` [HUPERZINE A], with 0.12 µM.
